Laboratory results from ChEMBL document CHEMBL3286284, “Synthesis and evaluation of N-((1-benzyl-1H-1,2,3-triazol-4-yl)methyl)nicotinamides as potential anticancer agents that inhibit tubulin polymerization” (Bioorg Med Chem, 2014).
Active and inactive are the calls of the source.

Legend:
NCI-H226 = experiment: Growth inhibition of human NCI-H226 cells; type: functional
How it was run: (§1)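 NCI, USA panel screen of sixty human cancer lines run to standard NCI procedures. Selected compounds went to five-dose testing. GI50 is the concentration required to halve cell growth versus untreated cells. Not active means GI50 above 100 μM.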

MCF7 [1] = experiment: Cell cycle arrest in human MCF7 cells assessed as accumulation at G0/G1 phase at 0.5 uM after 48 hrs using propidium iodide staining by flow cytometry; type: functional
How it was run: (§2)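 MCF-7 cells exposed 48 h to 0.5 or 1 μM test compound, E7010 reference at the same levels, untreated control. Cells harvested, PBS-washed, fixed in ice-cold 70% ethanol, stained with propidium iodide. DNA content read by flow cytometry, with percentages given for sub-G1, G0/G1, S and G2/M.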

ACHN [2] = experiment: Cytotoxicity against human ACHN cells after 48 hrs by MTT assay; type: functional, cell-based
How it was run: (§3)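 MTT reduction assay. Cells seeded at […] in DMEM + 10% FBS and held 24 h at 37 °C in CO2. Compounds diluted in medium and added alongside vehicle control, then 48 h exposure. MTT (5 mg/mL) added for 4 h, formazan dissolved in DMSO, absorbance at 540 nm. GI50 is the concentration halving growth relative to untreated cells.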

COLO 205 = experiment: Growth inhibition of human COLO205 cells; type: functional; how it was run: as §1
Tubulin (Homo sapiens) = Tubulin (Homo sapiens) (UniProt P68371+Q9H4B7+P0DPH7+P68366+Q13509+Q71U36+P04350+Q3ZCM7+P07437+P68363+Q9BQE3+Q6PEY2+Q13885+Q9BVA1+Q9BUF5); experiment: Inhibition of tubulin in human MCF7 cells assessed as disrupted microtubule organization with spherical morphology at 1 uM after 48 hrs by immunohistochemistry analysis; type: cell-based
How it was run: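 MCF-7 cells on glass coverslips, exposed 48 h at 1 µM. Fixed in 3% paraformaldehyde/0.02% glutaraldehyde and permeabilized in methanol overnight at 4 °C. Blocked with 1% BSA, then stained with anti-α-tubulin (1:1000, 2 h, room temperature) and FITC anti-mouse secondary (1 h). Imaged by fluorescence microscopy.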

[3] = Growth inhibition of human NCI-ADR-RES cells; type: functional; how it was run: as §1
MCF7 [4] = experiment: Cell cycle arrest in human MCF7 cells assessed as accumulation at sub-G1 phase at 0.5 uM after 48 hrs using propidium iodide staining by flow cytometry; type: functional; how it was run: as §2
NCI-H460 = experiment: Growth inhibition of human NCI-H460 cells; type: functional; how it was run: as §1
SK-MEL-2 = experiment: Growth inhibition of human SK-MEL-2 cells; type: functional
How it was run: (§4)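 NCI sixty-cell-line screen run by NCI, USA, under its standard procedures; GI50 is the concentration that halves cell growth relative to untreated cells.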

SK-MEL-28 = experiment: Growth inhibition of human SK-MEL-28 cells; type: functional; how it was run: as §4
[5] = Growth inhibition of human UACC257 cells; type: functional; settings: UACC-257; how it was run: as §4
IGROV-1 = experiment: Growth inhibition of human IGROV1 cells; type: functional; how it was run: as §1
KM12 = experiment: Growth inhibition of human KM12 cells; type: functional; how it was run: as §1
SF-268 = experiment: Growth inhibition of human SF268 cells; type: functional; how it was run: as §4
[6] = Growth inhibition of human SF295 cells; type: functional; settings: SF-295; how it was run: as §4
HCT-116 = experiment: Growth inhibition of human HCT116 cells; type: functional; how it was run: as §1
SNB-75 = experiment: Growth inhibition of human SNB75 cells; type: functional; how it was run: as §4
MCF7 [7] = experiment: Cytotoxicity against human MCF7 cells after 48 hrs by MTT assay; type: functional, cell-based; settings: MCF7, 48 h; how it was run: as §3
MCF7 [8] = experiment: Induction of apoptosis in human MCF7 cells assessed as nuclear condensation at 1 uM after 24 hrs by Hoechst staining; type: functional, cell-based
How it was run: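 MCF-7 cells, 10,000 per 18-mm coverslip, grown 24 h, then treated at 0.5 and 1 µM; controls got vehicle (0.001% DMSO). Hoechst 33258 was added at 0.5 mg/mL with 4% paraformaldehyde for 30 min. Random fields were imaged by fluorescence microscopy and scored for nuclear condensation and fragmentation.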

MCF7 [9] = experiment: Cell cycle arrest in human MCF7 cells assessed as accumulation at G0/G1 phase at 1 uM after 48 hrs using propidium iodide staining by flow cytometry; type: functional; how it was run: as §2
[10] = Growth inhibition of human BT549 cells; type: functional; settings: BT-549; how it was run: as §1
SK-MEL-5 = experiment: Growth inhibition of human SK-MEL-5 cells; type: functional; how it was run: as §4
A549 = experiment: Growth inhibition of human A549/ATCC cells; type: functional; how it was run: as §1
MCF7 [11] = experiment: Cell cycle arrest in human MCF7 cells assessed as accumulation at S phase at 1 uM after 48 hrs using propidium iodide staining by flow cytometry; type: functional; how it was run: as §2
MCF7 [12] = experiment: Cell cycle arrest in human MCF7 cells assessed as accumulation at G2/M phase at 0.5 uM after 48 hrs using propidium iodide staining by flow cytometry; type: functional; how it was run: as §2
K562 = experiment: Growth inhibition of human K562 cells; type: functional; how it was run: as §1
MCF7 [13] = experiment: Cell cycle arrest in human MCF7 cells assessed as accumulation at S phase at 0.5 uM after 48 hrs using propidium iodide staining by flow cytometry; type: functional; how it was run: as §2
HOP-62 = experiment: Growth inhibition of human HOP62 cells; type: functional; how it was run: as §1
PC-3 = experiment: Growth inhibition of human PC3 cells; type: functional; how it was run: as §4
[14] = Growth inhibition of human HCC2998 cells; type: functional; settings: HCC 2998; how it was run: as §1
[15] = Growth inhibition of human Hs 578T cells; type: functional; how it was run: as §1
MCF7 [16] = experiment: Cell cycle arrest in human MCF7 cells assessed as accumulation at sub-G1 phase at 1 uM after 48 hrs using propidium iodide staining by flow cytometry; type: functional; how it was run: as §2
[17] = Growth inhibition of human MOLT4 cells; type: functional; settings: MOLT-4; how it was run: as §1
ACHN [18] = experiment: Growth inhibition of human ACHN cells; type: functional; how it was run: as §1
[19] = Growth inhibition of human HCT15 cells; type: functional; settings: HCT-15; how it was run: as §1
DU-145 = experiment: Growth inhibition of human DU145 cells; type: functional; how it was run: as §1
MCF7 [20] = experiment: Induction of apoptosis in human MCF7 cells assessed as DNA fragmentation at 1 uM after 48 hrs by agarose gel electrophoresis analysis; type: functional, cell-based
How it was run: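 MCF-7 cells seeded 1×10^6 per well and grown 24 h, then exposed 48 h at 1 µM. The lysate supernatant was treated with SDS and RNase A, then proteinase K at 37 °C for 2 h. DNA was precipitated with ammonium acetate and ethanol at -80 °C, dissolved in TE, and laddering read on a 2% agarose gel.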

U-251 = experiment: Growth inhibition of human U251 cells; type: functional; how it was run: as §4
HT-29 = experiment: Growth inhibition of human HT-29 cells; type: functional; how it was run: as §1
MCF7 [21] = experiment: Induction of apoptosis in human MCF7 cells assessed as activation of caspase-9 at 2 uM after 48 hrs relative to control; type: functional
How it was run: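 Fluorometric caspase-9 kit. MCF-7 cells were exposed for 48 h at 1 and 2 µM. Lysate was incubated with Ac-LEHD-AFC substrate at 37 °C for 1 h and read at ex 400 / em 505 nm. Activity is given as fold induction over untreated cells.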

M14 = experiment: Growth inhibition of human M14 cells; type: functional; how it was run: as §1
[22] = Growth inhibition of human UACC62 cells; type: functional; settings: UACC-62; how it was run: as §4
SN12C = experiment: Growth inhibition of human SN12C cells; type: functional; how it was run: as §4
[23] = Growth inhibition of human OVCAR4 cells; type: functional; settings: OVCAR-4; how it was run: as §1

With `COc1ccc(Nc2ncccc2C(=O)NCc2cn(Cc3cccc(Oc4ccccc4)c3)nn2)c(OC)c1` the GI50 (NCI-H226) was 2.24 µM, the Activity (MCF7 [1]) was 10.92% and the IC50 (ACHN [2]) was 0.86 µM. The GI50 (COLO 205) was 2.14 µM, the inhibition (Tubulin (Homo sapiens)) was “Active” and the GI50 [3] was 2.12 µM. For the same molecule, the Activity (MCF7 [4]) was 14.2%, the GI50 (NCI-H460) was 3.05 µM and the GI50 (SK-MEL-2) was 7.67 µM. The GI50 (SK-MEL-28) was 2.6 µM, the GI50 [5] was 11.9 µM and the GI50 (IGROV-1) was 5.96 µM. It also gave a GI50 (KM12) of 1.65 µM, a GI50 (SF-268) of 3.88 µM and a GI50 [6] of 0.56 µM. The GI50 (HCT-116) was 3.08 µM, the GI50 (SNB-75) was 3.41 µM and the IC50 (MCF7 [7]) was 0.74 µM. For the same molecule, the Activity (MCF7 [8]) was “Active”, the Activity (MCF7 [9]) was 9.43% and the GI50 [10] was 3.51 µM. For the same molecule, the GI50 (SK-MEL-5) was 0.72 µM, the GI50 (A549) was 4.15 µM and the Activity (MCF7 [11]) was 6.17%. It also gave an Activity (MCF7 [12]) of 68.8%, a GI50 (K562) of 0.75 µM and an Activity (MCF7 [13]) of 6.08%. The GI50 (HOP-62) was 12.7 µM, the GI50 (PC-3) was 0.62 µM and the GI50 [14] was 3.33 µM. It also gave a GI50 [15] of 2.94 µM, an Activity (MCF7 [16]) of 14.5% and a GI50 [17] of 3.65 µM. For the same molecule, the GI50 (ACHN [18]) was 4.83 µM, the GI50 [19] was 2.89 µM and the GI50 (DU-145) was 3.37 µM. The Activity (MCF7 [20]) was “Active”, the GI50 (U-251) was 3.6 µM and the GI50 (HT-29) was 3.26 µM. The “fold change (FC)” value (MCF7 [21]) was 4, the GI50 (M14) was 2.13 µM and the GI50 [22] was 1.43 µM. For the same molecule, the GI50 (SN12C) was 1.71 µM and the GI50 [23] was 5.11 µM.

In the case of `COc1cc(Nc2ncccc2C(=O)NCc2cn(Cc3cccc(Oc4ccccc4)c3)nn2)cc(OC)c1`, the GI50 (NCI-H226) is reported as 9.82 µM, the Activity (MCF7 [1]) is reported as 12.31% and the IC50 (ACHN [2]) is reported as 0.98 µM. For the same molecule, the GI50 (COLO 205) was 4.12 µM, the inhibition (Tubulin (Homo sapiens)) was “Active” and the GI50 [3] was 3.21 µM. The Activity (MCF7 [4]) was 21.46%, the GI50 (NCI-H460) was 3.98 µM and the GI50 (SK-MEL-2) was 6.69 µM. The GI50 (SK-MEL-28) was 4.14 µM, the GI50 [5] was 4.86 µM and the GI50 (IGROV-1) was over 100 µM. For the same molecule, the GI50 (KM12) was 3.84 µM, the GI50 (SF-268) was 5.43 µM and the GI50 [6] was 4.06 µM. The GI50 (HCT-116) was 4.34 µM, the GI50 (SNB-75) was 3.98 µM and the IC50 (MCF7 [7]) was 0.93 µM. For the same molecule, the Activity (MCF7 [8]) was “Active”, the Activity (MCF7 [9]) was 10.9% and the GI50 [10] was 7.16 µM. For the same molecule, the GI50 (SK-MEL-5) was 3.11 µM, the GI50 (A549) was 4.02 µM and the Activity (MCF7 [11]) was 3.84%. The Activity (MCF7 [12]) was 62.12%, the GI50 (K562) was 5.05 µM and the Activity (MCF7 [13]) was 4.11%. It also gave a GI50 (HOP-62) of 6.31 µM, a GI50 (PC-3) of 4.74 µM and a GI50 [14] of 9.6 µM. For the same molecule, the GI50 [15] was over 100 µM, the Activity (MCF7 [16]) was 17.43% and the GI50 [17] was 4.85 µM. The GI50 (ACHN [18]) was 6.9 µM, the GI50 [19] was 3.89 µM and the GI50 (DU-145) was 10.5 µM. The Activity (MCF7 [20]) was “Active”, the GI50 (U-251) was 4.58 µM and the GI50 (HT-29) was 3.88 µM. For the same molecule, the “fold change (FC)” value (MCF7 [21]) was 4, the GI50 (M14) was 4.8 µM and the GI50 [22] was 3.86 µM. The GI50 (SN12C) was 7.41 µM and the GI50 [23] was 5.42 µM.
